Measured values published in ChEMBL document CHEMBL2062420, “Triazole Appending Agent (TAAG): A New Synthon for Preparing Iodine-Based Molecular Imaging and Radiotherapy Agents” (ACS Med Chem Lett, 2012).
One block for each compound: values may come before it.

Experiments:
[1] = Drug uptake in NCr nude mouse tumor xenografted with human LNCAP cells measured 1 hr post injection in presence of PSMA inhibition PMPA; assay type: ADME, Neoplasm; settings: tumor (human LNCaP xenograft), with PMPA (PSMA inhibitor), amount not stated, read-out: Drug uptake
Thyroid gland [2] = assay: Drug uptake in NCr nude mouse thyroid xenografted with human LNCAP cells at 0.63 MBq, iv measured 23 hrs post injection by gamma counting; assay type: ADME, organism-based; settings: in vivo
[3] = Drug uptake in NCr nude mouse tumor xenografted with human LNCAP cells at 37 MBq, iv measured 2 hrs post injection by gamma counting; assay type: ADME, organism-based, Neoplasm; settings: in vivo
Outline: (§1)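 Male NCr nude mice bearing LNCap tumours (PSMA-expressing) received 37 MBq of the radioiodinated PSMA-TAAG conjugate via the tail vein. Distribution was followed by scintigraphic imaging at 2 h and 24 h post-injection, with a fused scintigraphic-CT image taken at 23 h.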

[4] = Drug uptake in NCr nude mouse tumor xenografted with human LNCAP cells at 0.63 MBq, iv measured 23 hrs post injection by gamma counting; assay type: ADME, organism-based, Neoplasm; settings: in vivo
[5] = Drug uptake in NCr nude mouse tumor xenografted with human LNCAP cells at 0.63 MBq, iv measured 1 hrs post injection by gamma counting; assay type: ADME, organism-based, Neoplasm; settings: in vivo
Kidney [6] = assay: Drug uptake in NCr nude mouse kidney xenografted with human LNCAP cells at 37 MBq, iv measured 2 hrs post injection by gamma counting; assay type: ADME, organism-based; settings: in vivo; outline: as §1
Urinary bladder [7] = assay: Drug uptake in NCr nude mouse bladder xenografted with human LNCAP cells at 37 MBq, iv measured 2 hrs post injection by gamma counting; assay type: ADME, organism-based; settings: in vivo; outline: as §1
[8] = Lipophilicity, log D of the compound at pH 7.4; assay type: physicochemical; settings: buffer
Thyroid gland [9] = assay: Drug uptake in NCr nude mouse thyroid xenografted with human LNCAP cells at 37 MBq, iv measured 24 hrs post injection by gamma counting; assay type: ADME, organism-based; settings: in vivo; outline: as §1
[10] = Drug uptake in NCr nude mouse tumor xenografted with human LNCAP cells at 37 MBq, iv measured 24 hrs post injection by gamma counting; assay type: ADME, organism-based, Neoplasm; settings: in vivo; outline: as §1
Mus musculus [11] = assay: Biodistribution in Balb/c mouse skeletal muscle at 1.37 MBq, iv up to 30 mins by gamma counter; assay type: ADME, organism-based, Muscle tissue; settings: in vivo, 0.5 h
Stomach = assay: Biodistribution in Balb/c mouse stomach at 1.37 MBq, iv up to 30 mins by gamma counter; assay type: ADME, organism-based; settings: in vivo, 0.5 h
Thyroid gland [12] = assay: Biodistribution in Balb/c mouse thyroid at 1.37 MBq, iv up to 30 mins by gamma counter; assay type: ADME, organism-based; settings: in vivo, 0.5 h
Liver = assay: Biodistribution in Balb/c mouse liver at 1.37 MBq, iv up to 30 mins by gamma counter; assay type: ADME, organism-based; settings: in vivo, 0.5 h
Kidney [13] = assay: Biodistribution in Balb/c mouse kidneys at 1.37 MBq, iv up to 30 mins by gamma counter; assay type: ADME, organism-based; settings: in vivo, 0.5 h
Spleen = assay: Biodistribution in Balb/c mouse spleen at 1.37 MBq, iv up to 30 mins by gamma counter; assay type: ADME, organism-based; settings: in vivo, 0.5 h
Brain = assay: Biodistribution in Balb/c mouse brain at 1.37 MBq, iv up to 30 mins by gamma counter; assay type: ADME, organism-based; settings: in vivo, 0.5 h
Bone = assay: Biodistribution in Balb/c mouse bone at 1.37 MBq, iv up to 30 mins by gamma counter; assay type: ADME, organism-based, Bone element; settings: in vivo, 0.5 h
Blood = assay: Biodistribution in Balb/c mouse blood at 1.37 MBq, iv up to 30 mins by gamma counter; assay type: ADME, organism-based; settings: in vivo, 0.5 h
Mus musculus [14] = assay: Biodistribution in Balb/c mouse small intestine at 1.37 MBq, iv up to 30 mins by gamma counter; assay type: ADME, organism-based; settings: in vivo, 0.5 h
Lung = assay: Biodistribution in Balb/c mouse lungs at 1.37 MBq, iv up to 30 mins by gamma counter; assay type: ADME, organism-based; settings: in vivo, 0.5 h
Mus musculus [15] = assay: Biodistribution in Balb/c mouse large intestine at 1.37 MBq, iv up to 30 mins by gamma counter; assay type: ADME, organism-based; settings: in vivo, 0.5 h
[16] = Stability in PBS at pH 7.4 assessed as deiodination of compound after 48 hrs; assay type: physicochemical; settings: buffer, pH 7.4, 48 h
Urinary bladder [17] = assay: Biodistribution in Balb/c mouse bladder at 1.37 MBq, iv up to 30 mins by gamma counter; assay type: ADME, organism-based; settings: in vivo, 0.5 h
[18] = Stability of the compound in PBS at pH 7.4 after 48 hrs; assay type: physicochemical; settings: buffer, pH 7.4, 48 h
Mus musculus [19] = assay: Biodistribution in Balb/c mouse adrenals at 1.37 MBq, iv up to 30 mins by gamma counter; assay type: ADME, organism-based, Adrenal tissue; settings: in vivo, 0.5 h
Heart = assay: Biodistribution in Balb/c mouse heart at 1.37 MBq, iv up to 30 mins by gamma counter; assay type: ADME, organism-based; settings: in vivo, 0.5 h

tissue uptake at 1 h [1]: < 2 %ID/g
Drug uptake (Thyroid gland [2]): 10 % ID/g
Drug uptake [3]: Active
Drug uptake [4]: 15 % ID/g
Drug uptake [5]: 20 % ID/g
Drug uptake (Kidney [6]): Active
Drug uptake (Urinary bladder [7]): Active
logD [8]: -3.23
Drug uptake (Thyroid gland [9]): Active
Drug uptake [10]: Active
Structure (SMILES): O=C(O)CC[C@H](NC(=O)N[C@@H](CCCCNC(=O)Cn1cc([123I])nn1)C(=O)O)C(=O)O

logD [8]: 0.07
Structure (SMILES): O=C(O)c1ccc(I)cc1

Drug uptake (Mus musculus [11]): Not Active
Drug uptake (Stomach): Not Active
Drug uptake (Thyroid gland [12]): Not Active
Drug uptake (Liver): Not Active
Drug uptake (Kidney [13]): Not Active
Drug uptake (Spleen): Not Active
Drug uptake (Brain): Not Active
Drug uptake (Bone): Not Active
logD [8]: -2.58
Drug uptake (Blood): Not Active
Drug uptake (Mus musculus [14]): Not Active
Drug uptake (Lung): Not Active
Drug uptake (Mus musculus [15]): Not Active
Stability [16]: Stable
Drug uptake (Urinary bladder [17]): Active
Stability [18]: Stable
Drug uptake (Mus musculus [19]): Not Active
Drug uptake (Heart): Not Active
Structure (SMILES): O=C(O)Cn1cc([123I])nn1
